Our source for the MIC and IC50 values is ChEMBL document CHEMBL1828530, “Quinonoid and phenazine compounds: synthesis and evaluation against H37Rv, rifampicin and isoniazid-resistance strains of Mycobacterium tuberculosis” (Eur J Med Chem, 2011).

Converted amounts (≈) assume the structure as drawn.

For assay [1], the system named is Mycobacterium tuberculosis. Description: Antitubercular activity against Mycobacterium tuberculosis H37Rv after 9 days by resazurin reduction assay. The class given is functional. The following applies: 216 h.
The next assay concerns PBMC. Description: Cytotoxicity against human PBMC after 72 hrs by Alamar blue assay. The assay is classed as cell-based. The essentials:
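Human peripheral blood mononuclear cells; compounds (0.048–25) in DMSO (0.1%) added 24 h after plating, then 72 h exposure. Alamar Blue absorbance read at 570 and 595 nm, medium-alone blank subtracted at each wavelength; effect expressed as percentage of control absorbance; IC50 derived.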

For `CC(C)CCC1=C(O)C(=O)c2ccccc2C1=O`, in assay [1], the MIC (usually the lowest concentration that inhibits growth of the organism) was found to be 205 µM (≈ 50.1 µg/mL). Besides, the half-maximal inhibitory concentration (IC50) (as a rule, the concentration that inhibits the measured activity by half) in the assay on PBMC was greater than 102 µM. On the same counts, the results for `CC(C)CC1=C(O)C(=O)c2ccccc2C1=O` are 217 µM (≈ 50.1 µg/mL) and 93.5 µM.

`CC(C)CC1=C(O)C(=O)C2=C(CCCC2)C1=O` yielded an MIC in assay [1] of 107 µM (≈ 25 µg/mL). In addition, the IC50 in the assay on PBMC was 64.2 µM. On the same counts, the results for `CCCC1=C(O)C(=O)c2ccccc2C1=O` are 462 µM (≈ 100 µg/mL) and 97.8 µM. As for `CCCC1=C(O)C(=O)C2=C(CCCC2)C1=O`, in assay [1], the minimum inhibitory concentration (MIC) stood at 227 µM (≈ 50 µg/mL). For the same compound, 89.1 µM corresponded to half-maximal inhibition in the assay with PBMC (IC50). On to `CC(C)=CCC1=C(OC2(CC=C(C)C)C(=O)c3ccccc3-c3nc4ccccc4nc32)C(=O)c2ccccc2C1=O` (centres undefined), for which the MIC in assay [1] was greater than 180 µM. In the assay on PBMC, this compound showed a half-inhibitory concentration (IC50) greater than 45.1 µM. On the same counts, the results for `CC(C)CCc1c2[nH]c3ccccc3nc-2c2ccccc2c1=O` are 19.8 µM (≈ 6.26 µg/mL) and 45.1 µM. In the same order, the values of `CC(C)CCc1c2[nH]c3ccccc3nc-2c2c(c1=O)CCCC2` are 9.75 µM (≈ 3.12 µg/mL) and greater than 78 µM. In the same order, the values of `CC(C)CCC1=C(OC2(CCC(C)C)C(=O)c3ccccc3-c3nc4ccccc4nc32)C(=O)c2ccccc2C1=O` (centres undefined) are greater than 179 µM and greater than 44.7 µM.

The compound `CC(C)CCC1=C(OC2(CCC(C)C)C(=O)C3=C(CCCC3)c3nc4ccccc4nc32)C(=O)C2=C(CCCC2)C1=O` (centres undefined) returned a minimal inhibitory concentration (MIC) in assay [1] of 176 µM (≈ 100 µg/mL). The 50% inhibitory concentration (IC50) in the assay on PBMC is greater than 44.9 µM. `CC(C)=Cc1c2[nH]c3ccccc3nc-2c2ccccc2c1=O`: the MIC in assay [1] is 83.3 µM (≈ 25 µg/mL). Further, in the assay on PBMC, the half-maximal inhibitory concentration (IC50) stood at 62 µM. In the same order, the values of `CC(C)Cc1c2[nH]c3ccccc3nc-2c2ccccc2c1=O` are greater than 331 µM and greater than 82.7 µM.

In the case of `CC(C)Cc1c2[nH]c3ccccc3nc-2c2c(c1=O)CCCC2`, the MIC in assay [1] is greater than 327 µM. The compound further had a 50% inhibitory concentration (IC50) in the assay with PBMC greater than 81.6 µM. In the same order, the values of `CC(C)CC1=C(OC2(CC(C)C)C(=O)c3ccccc3-c3nc4ccccc4nc32)C(=O)c2ccccc2C1=O` (centres undefined) are greater than 188 µM and greater than 47.1 µM. For `CC(C)CC1=C(OC2(CC(C)C)C(=O)C3=C(CCCC3)c3nc4ccccc4nc32)C(=O)C2=C(CCCC2)C1=O` (centres undefined), 92.8 µM (≈ 50 µg/mL) was the least that counted as inhibitory in assay [1] (MIC). The compound also returned a half-inhibitory concentration (IC50) with PBMC greater than 46.4 µM. Regarding `C=CCC1=C(O)C(=O)c2ccccc2C1=O`, in assay [1], the MIC was found to be 467 µM (≈ 100 µg/mL). In the assay on PBMC, this compound registered an IC50 greater than 117 µM. In the same order, the values of `C=CCc1c2[nH]c3ccccc3nc-2c2ccccc2c1=O` are 87.4 µM (≈ 25 µg/mL) and 64.3 µM. Consider `CCCc1c2[nH]c3ccccc3nc-2c2c(c1=O)CCCC2`, for which the IC50 with PBMC was greater than 85.5 µM. Consider `C=CCC1=C(OC2(CC=C)C(=O)c3ccccc3-c3nc4ccccc4nc32)C(=O)c2ccccc2C1=O` (centres undefined), for which the MIC in assay [1] is greater than 201 µM. In the assay on PBMC, the IC50 was greater than 50.1 µM. In the same order, the values of `CCCC1=C(OC2(CCC)C(=O)c3ccccc3-c3nc4ccccc4nc32)C(=O)c2ccccc2C1=O` (centres undefined) are greater than 199 µM and greater than 49.7 µM. In the same order, the values of `CCCC1=C(OC2(CCC)C(=O)C3=C(CCCC3)c3nc4ccccc4nc32)C(=O)C2=C(CCCC2)C1=O` (centres undefined) are greater than 196 µM and greater than 49 µM. In the same order, the values of `CC(C)CCC1=C(O)C(=O)C2=C(CCCC2)C1=O` are 101 µM (≈ 25 µg/mL) and 81.3 µM.

Consider `CC(C)=CC1=C(O)C(=O)c2ccccc2C1=O`, for which it took 219 µM (≈ 50.1 µg/mL) to inhibit growth in assay [1] (MIC). In the assay on PBMC, the concentration for half-maximal inhibition (IC50) is greater than 110 µM. Compound `NNC(=O)c1ccncc1` [ISONIAZID] yielded an MIC in assay [1] of 0.145 µM (≈ 0.0199 µg/mL).

As to `CC(C)=CCC1=C(O)C(=O)c2ccccc2C1=O` [LAPACHOL], inhibition of growth in assay [1] (MIC) required 207 µM (≈ 50.1 µg/mL). The same compound came in with a concentration for half-maximal inhibition (IC50) in the assay on PBMC greater than 103 µM. Compound `CO[C@H]1/C=C/O[C@@]2(C)Oc3c(C)c(O)c4c(O)c(c(/C=N/N5CCN(C)CC5)c(O)c4c3C2=O)NC(=O)/C(C)=C\C=C\[C@H](C)[C@H](O)[C@@H](C)[C@@H](O)[C@@H](C)[C@H](OC(C)=O)[C@@H]1C` [RIFAMPIN] returned an MIC in assay [1] of 0.12 µM (≈ 0.0988 µg/mL).
